pIC50: −log10 of the molar value.
What was measured:
[1] = system: Trypanosoma cruzi; assay: Growth inhibition of Trypanosoma cruzi Tulahuen epimastigotes assessed as drug level causing decrease in growth constant; type: functional, organism-based
How it was run: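 Tulahuen epimastigotes were seeded at 3 × 10^6/mL in Diamond's medium with 4 µM hemin, 5% FBS and penicillin/streptomycin at 28 °C. Drugs were added in DMSO (1% final) at several concentrations, in triplicate. Growth was followed daily for 10 days by nephelometry and fitted to first-order kinetics to give the growth constant k. ICk50 is the concentration lowering k by 50%.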

[2] = system: Trypanosoma cruzi; assay: Effect on oxygen uptake per mg of protein in Trypanosoma cruzi Tulahuen epimastigotes relative to control; type: functional; design: concentration or dose not given beside the values
How it was run: (§1)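 Tulahuen epimastigotes were harvested on day 4 or 5 (500g, 10 min), washed and resuspended in 0.05 M sodium phosphate buffer pH 7.4 (0.107 M NaCl, 0.05 M KH2PO4). Respiration was measured polarographically with a Clark electrode as nanoatoms-gram O/min/mg protein, as % of control. Redox cycling was measured with 20 mM KCN, as % of KCN control. Values are means of three experiments.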

[3] = system: Trypanosoma cruzi; assay: Antitrypanosomal activity against Trypanosoma cruzi MF assessed as trypomastigote viability at 24.7 uM by MTT assay relative to control
[4] = system: Trypanosoma cruzi; assay: Effect on oxygen redox cycling in Trypanosoma cruzi Tulahuen assessed as oxygen consumption per mg of protein relative to control; type: functional; design: concentration or dose not given beside the values; how it was run: as §1
[5] = system: Trypanosoma cruzi; assay: Antitrypanosomal activity against Trypanosoma cruzi MF assessed as trypomastigote viability at 1.93 uM by MTT assay relative to control
[6] = system: Trypanosoma cruzi; assay: Antitrypanosomal activity against Trypanosoma cruzi MF assessed as trypomastigote viability at 24.5 uM by MTT assay relative to control
[7] = system: Trypanosoma cruzi; assay: Antitrypanosomal activity against Trypanosoma cruzi MF assessed as trypomastigote viability at >100 uM by MTT assay relative to control
[8] = system: Trypanosoma cruzi; assay: Antitrypanosomal activity against Trypanosoma cruzi MF assessed as trypomastigote viability at 0.19 uM by MTT assay relative to control
[9] = system: Trypanosoma cruzi; assay: Antitrypanosomal activity against Trypanosoma cruzi MF assessed as trypomastigote viability at 38.1 uM by MTT assay relative to control
[10] = system: Trypanosoma cruzi; assay: Antitrypanosomal activity against Trypanosoma cruzi MF assessed as trypomastigote viability at 31.3 uM by MTT assay relative to control
[11] = system: Trypanosoma cruzi; assay: Antitrypanosomal activity against Trypanosoma cruzi MF assessed as viability at 3.75 uM by MTT assay relative to control
[12] = system: Trypanosoma cruzi; assay: Antitrypanosomal activity against Trypanosoma cruzi MF assessed as trypomastigote viability at 22.2 uM by MTT assay relative to control
[13] = system: Trypanosoma cruzi; assay: Antitrypanosomal activity against Trypanosoma cruzi MF assessed as trypomastigote viability at 20.1 uM by MTT assay relative to control

Compound | pIC50 [1] | Activity [2] [%] | Activity [4] [%] | further results
CC1(C)CCC2=C(O1)c1ccccc1C(=O)C2=O [LAPACHONE] | 4.61 | 107.5 | 100 | Activity [3]: 2.9%
CC(=O)CCC1=C(O)C(=O)c2ccccc2C1=O | 4.45 | 100.6 | 100 | –
CC1CCC2=C(O1)c1ccccc1C(=O)C2=O (stereo not given) | 5.71 | 100.6 | 100 | Activity [5]: 40.3%
CC1CCC2=C(O1)C(=O)c1ccccc1C2=O (stereo not given) | 4.61 | 138.8 | 173 | Activity [6]: 15.6%
CC(C)(O)CCC1=C(O)C(=O)c2ccccc2C1=O | < 4.00 | 125 | 109 | Activity [7]: 112.6%
CC1CC(c2ccccc2)C2=C(O1)C(=O)c1ccccc1C2=O (stereo not given) | 4.58 | 95.4 | 96 | –
CC1CS(=O)(=O)CCN1/N=C/c1ccc([N+](=O)[O-])o1 (stereo not given) [NIFURTIMOX] | 5.02 | 120.4 | 113 | –
CC1(C)CC(O)C2=C(O1)C(=O)c1ncccc1C2=O (stereo not given) | 6.72 | 33.2 | 55 | Activity [8]: 8.8%
COc1cccc2c1C(=O)C1=C(C=CC(C)(C)O1)C2=O | 4.42 | 100.2 | 100 | Activity [9]: 26.7%
CC(C)=CCC1=C(O)C(=O)c2ccccc2C1=O [LAPACHOL] | 4.50 | 51.8 | 82 | Activity [10]: 41.7%
CC1(C)OC2=C(CC1O)C(=O)C(=O)c1ccccc12 (stereo not given) | 5.43 | 96.8 | 100 | Activity [11]: 30.4%
CC(=O)CC1CCC2=C(O1)C(=O)c1ccccc1C2=O (stereo not given) | 4.44 | 142.5 | 168 | –
CC(=O)OC1CC(C)(C)OC2=C1C(=O)c1ccccc1C2=O (stereo not given) | 4.65 | 135.5 | 168 | Activity [12]: 32.9%
O=C(Cn1ccnc1[N+](=O)[O-])NCc1ccccc1 [BENZNIDAZOLE] | 4.69 | 57.8 | 82 | –
CC1(C)C=CC2=C(O1)C(=O)c1ncccc1C2=O | 4.70 | 243.3 | 254 | Activity [13]: 44.8%

Reference: ChEMBL document CHEMBL1143992, “Trypanosoma cruzi: activities of lapachol and alpha- and beta-lapachone derivatives against epimastigote and trypomastigote forms” (Bioorg Med Chem, 2008)
